Our source for the IC50 and viability values is ChEMBL document CHEMBL1152877, “Studies on depigmenting activities of dihydroxyl benzamide derivatives containing adamantane moiety” (Bioorg Med Chem Lett, 2009).

pIC50: −log10 of the molar value.

One data set deals with T1, Tyrosinase (Agaricus bisporus, UniProt O42713).
T1 sequence (O42713 whole entry): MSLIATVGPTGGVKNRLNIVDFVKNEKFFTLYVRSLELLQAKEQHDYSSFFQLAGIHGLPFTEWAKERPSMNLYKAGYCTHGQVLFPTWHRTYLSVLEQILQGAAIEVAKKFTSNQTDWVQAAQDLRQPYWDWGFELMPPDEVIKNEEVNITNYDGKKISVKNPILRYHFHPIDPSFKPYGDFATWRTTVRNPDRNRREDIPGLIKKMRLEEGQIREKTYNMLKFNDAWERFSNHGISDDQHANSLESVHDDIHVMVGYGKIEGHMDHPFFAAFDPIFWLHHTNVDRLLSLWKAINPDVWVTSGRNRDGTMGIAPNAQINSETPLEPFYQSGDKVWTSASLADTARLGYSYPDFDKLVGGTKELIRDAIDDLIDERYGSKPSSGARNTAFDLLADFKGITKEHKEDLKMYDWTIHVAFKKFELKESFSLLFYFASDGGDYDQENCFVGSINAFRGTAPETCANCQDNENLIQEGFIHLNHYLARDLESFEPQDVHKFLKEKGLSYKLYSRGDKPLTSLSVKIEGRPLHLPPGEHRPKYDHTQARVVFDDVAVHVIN
The data set is described as follows: Inhibition of mushroom tyrosinase activity after 20 mins. The gist of the method: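 Mushroom tyrosinase (2100 U/ml stock in 0.05 M phosphate pH 6.5) with 1.5 mM tyrosine stock in 0.1 M phosphate buffer pH 6.5; incubated 20 min at 37 °C, read on microplate reader. IC50 = concentration inhibiting 50% of enzyme activity, from logarithmic concentration-inhibition curves, mean of three experiments.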

Data set [1] can be described thus: Cytotoxicity against C57BL/6J mouse Melan-a cells assessed as cell survival at 20 uM by modified crystal violet assay. It is filed as cell-based. Conditions: read-out: Survival. The method in brief:
(§1)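 Murine melan-a melanocytes (from C57BL/6 J mice) seeded at 2 × 10⁵ cells/ml, compound added in triplicate; medium changed daily over 4 d culture. Viability by modified crystal violet: PBS wash, 0.1% crystal violet in 10% ethanol 5 min at room temperature, four distilled-water rinses, retained dye extracted with 95% ethanol 10 min at room temperature. Reported as % survival at the stated concentration.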

For a further data set, the system named is Melan-a. The data set is described as follows: Inhibition of melanin formation in C57BL/6J mouse Melan-a cells. It counts as functional, cell-based. The gist of the method:
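Murine melan-a melanocytes (C57BL/6J origin) seeded at 2 × 10⁵ cells/ml, compounds added in triplicate; medium changed daily, 4 d culture. Cells lysed in 1 N NaOH, relative melanin read at 400 nm. IC50 from logarithmic concentration-inhibition curves, means of three experiments. Viability by crystal violet (0.1% in 10% ethanol, 5 min RT; extracted with 95% ethanol 10 min).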

Data set [2] in a line: Cytotoxicity against C57BL/6J mouse Melan-a cells assessed as cell survival at 30 uM by modified crystal violet assay. It is filed as cell-based. Conditions: read-out: Survival. The method in brief: as §1
Data set [3] in a line: Cytotoxicity against C57BL/6J mouse Melan-a cells assessed as cell survival at 50 uM by modified crystal violet assay. Conditions: read-out: Survival. It is filed as cell-based. The method in brief: as §1
The nature of data set [4]: Cytotoxicity against C57BL/6J mouse Melan-a cells assessed as cell survival at 80 uM by modified crystal violet assay. It is filed as cell-based. Conditions: read-out: Survival. The method in brief: as §1
Data set [5] can be described thus: Cytotoxicity against C57BL/6J mouse Melan-a cells assessed as cell survival at 10 uM by modified crystal violet assay.

For orientation: pIC50 means −log10 of the IC50, conventionally taken in molar units. Higher therefore signals a low IC50. Regarding `O=C(NC12CC3CC(CC(C3)C1)C2)c1cc(O)ccc1O`, the values for the pIC50 against Tyrosinase and in the data set with Melan-a were under 3.70 and 5.01, respectively. In data set [1], the viability at 20 µM was found to be 99.1%.
As to `O=C(NC12CC3CC(CC(C3)C1)C2)c1cc(O)cc(O)c1`, the pIC50 on Tyrosinase was under 3.70; with Melan-a, 4.90. In addition, the viability at 30 µM in data set [2] amounted to 91.3%.
For `O=C(NC12CC3CC(CC(C3)C1)C2)c1cccc(O)c1O`, the results for the pIC50 against Tyrosinase and in the data set with Melan-a were under 3.70 and 6.14, respectively. Moreover, the viability at 20 µM in data set [1] turned out to be 96.2%.
In the case of `O=C(NC12CC3CC(CC(C3)C1)C2)c1ccc(O)cc1O`, the pIC50 on Tyrosinase was under 3.70; with Melan-a it was 4.47. The viability at 50 µM in data set [3] was 99.2%.
Take `Oc1ccc(C23CC4CC(CC(C4)C2)C3)c(O)c1`: the negative logarithm of the IC50 (pIC50) against Tyrosinase was 6.05; with Melan-a, 5.05. Also, the viability at 20 µM in data set [1] amounted to 91.7%.
`O=C(NC12CC3CC(CC(C3)C1)C2)c1ccc(O)c(O)c1`: the pIC50 against Tyrosinase was under 3.70; with Melan-a, 5.90. Further, in data set [2], the viability at 30 µM stood at 95.2%.
With `CCCCc1ccc(O)cc1O` [RUCINOL], the pIC50 against Tyrosinase is 6.82; in the data set on Melan-a, 4.66. Further, in data set [4], the viability at 80 µM came to 98.2%.
As for `Oc1ccc(O)cc1` [HYDROQUINONE], the negative logarithm of the IC50 (pIC50) at Tyrosinase was 5.01; in the data set with Melan-a, 5.40. Besides, the viability at 10 µM in data set [5] was 87.3%.
